Active and inactive are the calls of the source. The calls are words filed in the database; no cut-off is given here. Where a SMILES comes first, the peptide text is derived from it. [ ]: non-standard residue; d: D form. dGly(6-heptenyl) = C=CCCCCC[C@@H](N)C(=O)O; Ala(5-hexenyl) = C=CCCCCC[C@H](N)C(=O)O
What was measured:
Mus musculus [1] = species: Mus musculus; experiment: Induction of pre-beta HDL formation in C57/BL6 mouse plasma at 0.25 mg/ml after 2 hrs by FPLC; type: functional; conditions: C57Bl/6
Outline: (§1)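 Peptide was added to C57Bl/6 mouse plasma (final 0.25 mg/ml) or human plasma (final 0.5 mg/ml) and incubated at 37 °C. Lipoproteins were fractionated by Superose 6 FPLC in PBS pH 7.4 with 1 mM EDTA. Cholesterol was measured by enzymatic colorimetry and peptide by LC–MS against an internal standard.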

[2] = biological target: Phospholipid-transporting ATPase ABCA1 (Mus musculus) (UniProt P41233); experiment: Induction of ABCA1-mediated [3H]cholesterol efflux in mouse J774 macrophages; conditions: TDE = time-dependent effect
Outline: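 Ex vivo serum efflux. J774 macrophages were labeled with [3H]cholesterol for 24 h, then equilibrated 18 h in 0.2% BSA, with or without cpt-cAMP. Cells were incubated 4 h at 37 °C with 2% serum from peptide-dosed apoe-/- mice (60 mg/kg sc). Fractional efflux was media [3H] over total at time zero; ABCA1-dependent efflux = cAMP-treated minus untreated.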

Plasma [3] = experiment: Induction of pre-beta HDL formation in human plasma after 2 hrs by ELISA; type: functional, cell-free
Outline: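 Increasing peptide concentrations were incubated with normal human plasma at 37 °C for 2 h. Pre-β HDL was quantified by a commercial human pre-β HDL ELISA.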

Mus musculus [4] = experiment: Increase in VLDL triglyceride level in C57/BL6 mouse at 30 mg/kg, sc by FPLC; type: functional, organism-based; design: dose 30 mg/kg; conditions: C57Bl/6
Outline: (§2)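 Male C57Bl/6 mice (≥12 weeks, chow-fed) dosed subcutaneously with peptide in vehicle (50 mM mannitol in PBS); serum collected by cardiac puncture at time points post-dose. Serum was pooled (three animals per pool), given protease and lipase inhibitors, filtered, and fractionated by Superose 6 FPLC in PBS pH 7.4 with 1 mM EDTA at 0.2 ml/min. Cholesterol and triglyceride in fractions were measured by enzymatic colorimetry.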

Mus musculus [5] = experiment: Induction of hypertriglyceridemia in C57/BL6 mouse at 30 mg/kg, sc by FPLC; type: functional, organism-based; design: dose 30 mg/kg; conditions: C57Bl/6; outline: as §2
Mus musculus [6] = experiment: Decrease in HDL cholesterol level in C57/BL6 mouse at 30 mg/kg, sc after 24 hrs by FPLC; type: functional, organism-based; design: dose 30 mg/kg; conditions: C57Bl/6; outline: as §2
[7] = biological target: Lipoprotein lipase (Bos taurus) (UniProt P11151); experiment: Inhibition of Lipoprotein lipase in vitro
[8] = biological target: Phospholipid-transporting ATPase ABCA1 (Mus musculus, UniProt P41233); experiment: Induction of ABCA1-mediated [3H]cholesterol efflux in mouse RAW 264.7 macrophages after 24 hrs
Mus musculus [9] = experiment: Effect on TG content of HDL in C57/BL6 mouse at 100 mg/kg, sc after 24 hrs by FPLC; type: functional, organism-based; design: dose 100 mg/kg; conditions: C57Bl/6; outline: as §2
Mus musculus [10] = experiment: Increase in VLDL triglyceride level in C57/BL6 mouse at 100 mg/kg, sc by FPLC; type: functional, organism-based; design: dose 100 mg/kg; conditions: C57Bl/6; outline: as §2
Mus musculus [11] = experiment: Effect on triglyceride level in C57/BL6 mouse at 20 mg/kg, sc after 1 hr; type: functional, organism-based; design: dose 20 mg/kg; conditions: C57Bl/6
Outline: (§3)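 Male C57Bl/6 mice (≥12 weeks, chow-fed) given peptide subcutaneously in 50 mM mannitol/PBS vehicle. Serum was collected by cardiac puncture at 1 or 3 h, clotted 1 h at room temperature and spun at 10,000g. Serum triglyceride was measured by enzymatic colorimetric assay, with 3–5 animals per dose and time point.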

Mus musculus [12] = experiment: Increase in VLDL cholesterol level in C57/BL6 mouse at 30 mg/kg, sc by FPLC; type: functional, organism-based; design: dose 30 mg/kg; conditions: C57Bl/6; outline: as §2
Mus musculus [13] = experiment: Increase in VLDL cholesterol level in C57/BL6 mouse at 100 mg/kg, sc by FPLC; type: functional, organism-based; design: dose 100 mg/kg; conditions: C57Bl/6; outline: as §2
Mus musculus [14] = experiment: Decrease in HDL cholesterol level in C57/BL6 mouse at 100 mg/kg, sc after 24 hrs by FPLC; type: functional, organism-based; design: dose 100 mg/kg; conditions: C57Bl/6; outline: as §2
Mus musculus [15] = experiment: Effect on TG content in HDL in C57/BL6 mouse at 30 mg/kg, sc after 24 hrs by FPLC; type: functional, organism-based; design: dose 30 mg/kg; conditions: C57Bl/6; outline: as §2
[16] = Plasma concentration in C57/BL6 mouse at 60 mg/kg, sc after 3 hrs; type: ADME, organism-based, C57Bl/6; design: dose 60 mg/kg, route subcutaneous
Outline: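 Male C57Bl/6 mice were dosed subcutaneously with peptide in 50 mM mannitol/PBS. Serum was taken by cardiac puncture, and peptide was measured by LC–MS/MS after acetonitrile protein precipitation.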

Plasma [17] = experiment: Induction of pre-beta HDL formation in human plasma at 0.5 mg/ml after 2 hrs by FPLC; type: functional, cell-free; outline: as §1
Mus musculus [18] = experiment: Induction of pre-beta HDL formation in apoe deficient mouse assessed as increase in circulating pre-beta HDL at 60 mg/kg, sc after 2 hrs by FPLC; type: functional, organism-based; design: dose 60 mg/kg; conditions: TDE = time-dependent effect
Mus musculus [19] = experiment: Effect on triglyceride level in C57/BL6 mouse at 20 mg/kg, sc after 3 hrs; type: functional, organism-based; design: dose 20 mg/kg; conditions: C57Bl/6; outline: as §3
Plasma [20] = experiment: Induction of pre-beta HDL formation in mouse plasma after 2 hrs by ELISA; type: functional, cell-free
Mus musculus [21] = experiment: Induction of hypertriglyceridemia in C57/BL6 mouse at 100 mg/kg, sc by FPLC; type: functional, organism-based; design: dose 100 mg/kg; conditions: C57Bl/6; outline: as §2
Mus musculus [22] = experiment: Effect on triglyceride level in C57/BL6 mouse at 60 mg/kg, sc after 1 hr; type: functional, organism-based; design: dose 60 mg/kg; conditions: C57Bl/6; outline: as §3
Mus musculus [23] = experiment: Effect on triglyceride level in C57/BL6 mouse at 60 mg/kg, sc; type: functional, organism-based; design: dose 60 mg/kg; conditions: C57Bl/6, TDE = time-dependent effect; outline: as §3

Chain of Phospholipid-transporting ATPase ABCA1 (P41233 whole entry): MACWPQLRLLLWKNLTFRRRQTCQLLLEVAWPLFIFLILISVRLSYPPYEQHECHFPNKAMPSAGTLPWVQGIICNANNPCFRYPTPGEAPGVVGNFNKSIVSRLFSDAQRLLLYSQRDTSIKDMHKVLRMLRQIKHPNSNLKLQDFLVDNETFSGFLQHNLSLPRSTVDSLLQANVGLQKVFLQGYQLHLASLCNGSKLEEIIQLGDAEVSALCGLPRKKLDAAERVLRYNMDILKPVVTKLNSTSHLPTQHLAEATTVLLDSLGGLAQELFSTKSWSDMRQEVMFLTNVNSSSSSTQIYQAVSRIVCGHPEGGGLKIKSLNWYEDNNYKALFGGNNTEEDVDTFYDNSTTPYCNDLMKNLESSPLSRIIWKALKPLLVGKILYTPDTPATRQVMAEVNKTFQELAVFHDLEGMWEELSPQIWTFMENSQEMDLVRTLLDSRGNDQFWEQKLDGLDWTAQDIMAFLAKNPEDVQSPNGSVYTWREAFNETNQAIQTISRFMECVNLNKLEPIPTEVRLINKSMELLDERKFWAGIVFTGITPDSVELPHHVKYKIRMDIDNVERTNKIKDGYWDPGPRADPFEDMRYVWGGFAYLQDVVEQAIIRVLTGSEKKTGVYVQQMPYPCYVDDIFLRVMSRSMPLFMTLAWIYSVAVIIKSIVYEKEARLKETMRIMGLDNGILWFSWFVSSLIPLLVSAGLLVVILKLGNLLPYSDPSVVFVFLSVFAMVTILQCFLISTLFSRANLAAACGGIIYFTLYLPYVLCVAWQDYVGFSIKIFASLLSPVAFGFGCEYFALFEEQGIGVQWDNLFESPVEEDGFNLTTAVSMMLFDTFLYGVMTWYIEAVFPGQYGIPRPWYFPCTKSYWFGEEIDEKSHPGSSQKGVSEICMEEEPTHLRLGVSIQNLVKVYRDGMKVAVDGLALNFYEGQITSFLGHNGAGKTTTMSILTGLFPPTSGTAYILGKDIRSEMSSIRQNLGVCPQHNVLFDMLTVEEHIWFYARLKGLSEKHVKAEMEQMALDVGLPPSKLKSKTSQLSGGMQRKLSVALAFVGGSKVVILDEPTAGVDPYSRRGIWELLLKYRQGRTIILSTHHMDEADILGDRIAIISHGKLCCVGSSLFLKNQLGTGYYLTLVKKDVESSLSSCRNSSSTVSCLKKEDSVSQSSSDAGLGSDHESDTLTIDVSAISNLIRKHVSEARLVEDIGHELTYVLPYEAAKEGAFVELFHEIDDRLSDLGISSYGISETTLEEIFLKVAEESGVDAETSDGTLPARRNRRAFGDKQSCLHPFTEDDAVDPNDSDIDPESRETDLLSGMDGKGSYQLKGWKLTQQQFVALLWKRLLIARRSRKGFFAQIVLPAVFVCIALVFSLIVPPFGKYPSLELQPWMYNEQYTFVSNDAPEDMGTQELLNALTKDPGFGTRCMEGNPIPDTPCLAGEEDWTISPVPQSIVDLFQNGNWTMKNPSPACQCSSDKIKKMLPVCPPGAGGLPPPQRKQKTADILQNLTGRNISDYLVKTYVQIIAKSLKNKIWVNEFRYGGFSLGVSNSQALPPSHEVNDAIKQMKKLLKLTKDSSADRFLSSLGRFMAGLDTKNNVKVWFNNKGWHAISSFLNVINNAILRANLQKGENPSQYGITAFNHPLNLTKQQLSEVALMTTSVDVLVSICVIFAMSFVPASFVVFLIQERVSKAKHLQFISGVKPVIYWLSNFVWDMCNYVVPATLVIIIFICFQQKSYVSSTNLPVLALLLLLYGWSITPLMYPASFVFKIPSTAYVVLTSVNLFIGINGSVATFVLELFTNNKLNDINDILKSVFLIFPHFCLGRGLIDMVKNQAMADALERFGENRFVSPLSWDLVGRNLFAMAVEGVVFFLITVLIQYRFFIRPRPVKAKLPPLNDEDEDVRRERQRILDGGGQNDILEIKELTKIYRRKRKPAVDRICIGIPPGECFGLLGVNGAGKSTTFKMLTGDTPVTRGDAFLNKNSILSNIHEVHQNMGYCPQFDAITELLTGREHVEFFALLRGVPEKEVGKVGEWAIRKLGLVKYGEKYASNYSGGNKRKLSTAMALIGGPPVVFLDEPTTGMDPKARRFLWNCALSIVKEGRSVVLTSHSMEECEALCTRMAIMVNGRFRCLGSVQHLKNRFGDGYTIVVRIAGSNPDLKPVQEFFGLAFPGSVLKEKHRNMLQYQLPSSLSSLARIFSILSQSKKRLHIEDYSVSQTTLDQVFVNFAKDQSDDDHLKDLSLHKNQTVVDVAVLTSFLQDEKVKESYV
Chain of Phospholipid-transporting ATPase ABCA1 (Mus musculus) (P41233 whole entry): as above

IC50 [7]	EC50 [8]	concentration at 3 h [16]	Molecule	Activity (Plasma [3])	Activity (Mus musculus [11])	Activity (Mus musculus [19])	Activity (Mus musculus [22])	also measured
60 µM	0.4 µM	124 µM	C=CCCCCC[C@H](NC(=O)[C@H](CCC(=O)O)NC(=O)[C@H](CC(N)=O)NC(=O)[C@H](CC(C)C)NC(=O)[C@H](CCCCN)NC(=O)[C@H](CCC(=O)O)NC(=O)[C@H](CCCNC(=N)N)NC(=O)[C@H](CCCCCC=C)NC(=O)[C@H](CCC(=O)O)NC(=O)[C@H](CC(=O)O)NC(=O)[C@H](CC(C)C)NC(=O)[C@@H](NC(=O)[C@@H]1CCCN1C(C)=O)C(C)C)C(=O)N[C@@H](CC(C)C)C(=O)N[C@@H](CCC(=O)O)C(=O)N[C@@H](C)C(=O)N[C@@H](CC(C)C)C(=O)N[C@@H](CCCCN)C(=O)N[C@@H](CCC(N)=O)C(=O)N[C@@H](CCCCN)C(=O)N[C@@H](CC(C)C)C(=O)N[C@@H](CCCCN)C(N)=O (Ac-PVLDE[Ala(5-hexenyl)]REKLNE[Ala(5-hexenyl)]LEALKQKLK-NH2)	Dose-dependent effect	inactive	inactive	inactive	Activity (Mus musculus [1]): Active; Activity [2]: tde; Activity (Mus musculus [4]): Active; Activity (Mus musculus [5]): inactive; Activity (Mus musculus [6]): Active; Activity (Mus musculus [9]): inactive; Activity (Mus musculus [10]): Active; Activity (Mus musculus [12]): Active; Activity (Mus musculus [13]): Active; Activity (Mus musculus [14]): Active; Activity (Mus musculus [15]): inactive; Activity (Plasma [17]): Active; Activity (Mus musculus [18]): tde; Activity (Plasma [20]): Dose-dependent effect; Activity (Mus musculus [21]): Active
40 µM	1 µM	49 µM	C=CCCCCC[C@H](NC(=O)[C@H](CCC(N)=O)NC(=O)[C@H](CCCCN)NC(=O)[C@H](CC(C)C)NC(=O)[C@H](C)NC(=O)[C@H](CCC(=O)O)NC(=O)[C@H](CC(C)C)NC(=O)[C@H](CCCCCC=C)NC(=O)[C@H](CCC(=O)O)NC(=O)[C@H](CC(N)=O)NC(=O)[C@H](CC(C)C)NC(=O)[C@H](CCCCN)NC(=O)[C@H](CCC(=O)O)NC(=O)[C@H](CCCNC(=N)N)NC(=O)[C@@H](CCCCCC=C)NC(=O)[C@H](CCC(=O)O)NC(=O)[C@H](CC(=O)O)NC(=O)[C@H](CC(C)C)NC(=O)[C@@H](NC(=O)[C@@H]1CCCN1C(C)=O)C(C)C)C(=O)N[C@@H](CC(C)C)C(=O)N[C@@H](CCCCN)C(N)=O (Ac-PVLDE[dGly(6-heptenyl)]REKLNE[Ala(5-hexenyl)]LEALKQ[Ala(5-hexenyl)]LK-NH2)	Dose-dependent effect	inactive	inactive	inactive	
21 µM	0.9 µM	55 µM	C=CCCCCC[C@H](NC(=O)[C@H](CCC(=O)O)NC(=O)[C@H](CC(N)=O)NC(=O)[C@H](CC(C)C)NC(=O)[C@H](CCCCN)NC(=O)[C@H](CCC(=O)O)NC(=O)[C@H](CCCNC(=N)N)NC(=O)[C@@H](CCCCCC=C)NC(=O)[C@H](CCC(=O)O)NC(=O)[C@H](CC(=O)O)NC(=O)[C@H](CC(C)C)NC(=O)[C@H](CCCCCC=C)NC(=O)[C@@H]1CCCN1C(C)=O)C(=O)N[C@@H](CC(C)C)C(=O)N[C@@H](CCC(=O)O)C(=O)N[C@@H](C)C(=O)N[C@@H](CC(C)C)C(=O)N[C@@H](CCCCN)C(=O)N[C@@H](CCC(N)=O)C(=O)N[C@@H](CCCCN)C(=O)N[C@@H](CC(C)C)C(=O)N[C@@H](CCCCN)C(N)=O (Ac-P[Ala(5-hexenyl)]LDE[dGly(6-heptenyl)]REKLNE[Ala(5-hexenyl)]LEALKQKLK-NH2)		inactive	inactive	inactive	
477 µM			Ac-PVLDEFREKLNEELEALKQKLK-NH2	inactive				Activity (Mus musculus [23]): tde

From ChEMBL document CHEMBL1629456, “ApoA-I mimetic peptides promote pre-β HDL formation in vivo causing remodeling of HDL and triglyceride accumulation at higher dose” (Bioorg Med Chem, 2010)
